Each structure is given as a SMILES string. Activity calls are given as the source filed them.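 How the source made its calls: active means mean EC50 below 10 µM; inactive means the rest.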

Drawing on PubChem BioAssay AID493183 (Sanford-Burnham Center for Chemical Genomics, 2011), this text covers EC50 for seven molecules.

Apelin receptor (Homo sapiens), sequence (P35414 whole entry, looked up, the tested form may be a part): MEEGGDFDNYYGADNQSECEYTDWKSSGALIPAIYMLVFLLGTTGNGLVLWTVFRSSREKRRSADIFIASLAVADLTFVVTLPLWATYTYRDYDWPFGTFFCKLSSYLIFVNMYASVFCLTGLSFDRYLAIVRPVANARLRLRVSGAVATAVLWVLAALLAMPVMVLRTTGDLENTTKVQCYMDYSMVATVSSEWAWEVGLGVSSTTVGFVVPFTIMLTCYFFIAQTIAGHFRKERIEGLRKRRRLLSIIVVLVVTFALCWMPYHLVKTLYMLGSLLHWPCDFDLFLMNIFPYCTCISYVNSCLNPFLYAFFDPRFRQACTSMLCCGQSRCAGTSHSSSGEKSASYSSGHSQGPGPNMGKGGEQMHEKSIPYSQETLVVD

The target in the experiment is Apelin receptor (Homo sapiens) (UniProt P35414). The experiment can be described thus: apelin receptor activation by small molecules – cell-based, CHO-K1 AGTRL-1, PathHunter luminescence, set 4, SAR follow-up (AID 493183). The note with it: CHO-K1 AGTRL-1 PathHunter beta-arrestin. The method, boiled down: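 System: CHO-K1 APJ β-arrestin enzyme-fragment complementation cell line | Timing: Cells seeded overnight, compound exposure 90 min at 25 °C, detection 60 min | Technique: Luminescence from β-gal fragment complementation after adding detection reagent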
One may read the EC50 as the concentration at which the effect is half-maximal. Take `COC(=O)c1cc(NS(=O)(=O)c2ccccc2)ccc1O`: the EC50 was > 79 µM (inactive).

In the case of `CC1=CC(=O)C(C(C)C)=C/C1=N/OS(=O)(=O)c1ccc(C(C)(C)C)cc1`, the EC50 result is “inactive”. Turning to `O=S(=O)(Nc1cc(Cl)c(O)c(Cl)c1)c1ccccc1`, the EC50 is > 79 µM (inactive). In the case of `Cc1cc(O)c(C(C)C)cc1NS(=O)(=O)c1ccccc1`, the EC50 is > 79 µM (inactive).

Consider `CC1=CC(=O)C(C(C)C)=C/C1=N/OS(=O)(=O)c1ccc(OC(F)(F)F)cc1`, for which the EC50 is 3.82 µM.

`CC1=CC(=O)C(C(C)C)=C/C1=N/OS(=O)(=O)c1cccnc1`: the EC50 was 6.45 µM. On to `CC1=CC(=O)C(C(C)C)=C/C1=N/OS(=O)(=O)c1ccc(C(F)(F)F)cc1`, for which the concentration giving a half-maximal response (EC50) was 3.69 µM.
